CDK5 inh = inhibitors of human CDK5/p35 kinase, primary screen, biochemical, single concentration; inhibition, % at 10 µM; Cyclin-dependent kinase 5 (Homo sapiens) + Cyclin-dependent kinase 5 activator 1 (Homo …; actives 0.01% (n = 330,000); Recombinant CDK5/p35, ADP-Glo luminescence, 60 min; AID 488839, 2010;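 active = highest replicate inhibition of at least 50% and at least 75% of replicates reaching 50%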;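 note: plate controls were DMSO neutral control for no effect and GW8510 at 10 µM for full effect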
STK33 kinase inh = inhibitors of purified STK33 kinase, primary screen, biochemical, ADP-Glo luminescence, homogeneous, cell-free. Serine/threonine-protein kinase 33 (Homo sapiens), Q9BYT3. MBP phosphorylation. inhibition, % at 10 µM. actives 0.073% (n = 320,000). AID 2661, 2010;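 active = inhibition at or above 25%, using the most active replicate where run in duplicate; inactive = inhibition below 25%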
GSK3 alpha inh = blockers of GSK3A enzyme activity – biochemical, luminescence, cell-free homogeneous, HTS, primary screen | Glycogen synthase kinase-3 alpha (Homo sapiens), P49840 | GSK-3 alpha kinase, ADP-Glo luminescence, 60 min | inhibition, % at 10 µM | actives 0.1% (n = 320,000) | AID 2650, 2010;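 active = more than half of replicates show inhibition above 20%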;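 note: GST-tagged GSK-3 alpha with peptide substrate and 25 µM ATP; 0% = DMSO neutral wells and 100% = GW8510 positive control wells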
Target sequence (P49840 whole entry, looked up): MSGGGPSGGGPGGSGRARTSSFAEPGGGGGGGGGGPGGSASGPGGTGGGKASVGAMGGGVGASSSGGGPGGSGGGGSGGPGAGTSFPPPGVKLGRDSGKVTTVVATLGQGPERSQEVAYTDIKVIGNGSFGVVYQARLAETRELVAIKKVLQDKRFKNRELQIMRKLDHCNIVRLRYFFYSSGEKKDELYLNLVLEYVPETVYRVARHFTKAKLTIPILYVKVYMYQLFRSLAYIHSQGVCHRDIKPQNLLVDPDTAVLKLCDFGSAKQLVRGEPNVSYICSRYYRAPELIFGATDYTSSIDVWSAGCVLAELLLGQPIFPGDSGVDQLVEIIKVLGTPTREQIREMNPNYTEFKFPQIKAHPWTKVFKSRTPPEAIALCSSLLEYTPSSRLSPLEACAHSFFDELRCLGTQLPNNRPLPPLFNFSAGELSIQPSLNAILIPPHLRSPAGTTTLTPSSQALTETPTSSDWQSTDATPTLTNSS
GSK3B inh = human GSK3beta kinase inhibitors, primary screen, biochemical, cell-free homogeneous, HTS. Glycogen synthase kinase-3 beta (Homo sapiens), P49841. GST-GSK3beta kinase, ADP-Glo luminescence, 60 min; stronger effect = lower value. activity score (negative = inhibition), % at 10 µM. actives 0.038% (n = 300,000). AID 2097, 2009;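 active = more than half of replicate wells score below -50%, meaning over 50% inhibition versus plate controls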;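 note: 0% = median DMSO wells and -100% = median GW8510 positive control wells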
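Assay system: GST-fused GSK3beta enzyme, cell-free / Medium: Tris pH 7.5 buffer with MgCl2, DTT, BSA, heparin / Also added: peptide substrate plus 25 µM ATP (final) / Compound: 10 µM single point / Timing: kinase reaction with compound 60 min at room temperature / Detection: ADP-Glo luminescence / Benchmarks: DMSO neutral wells and GW8510 at 20 µM as positive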
* hit, by the source's call; . = no result given. The list is not random: actives were taken first. Their share in the collection is about 0.16%.

SMILES	CDK5 inh	STK33 kinase inh	GSK3 alpha inh	GSK3B inh
COc1c(-c2ccc(O)cc2)oc2cc(O)cc(O)c2c1=O	5	9	54*	.
CC(=O)Nc1cccc2c1C(=O)NC2=O	1	1	72*	2
O=C(Nc1ccc(SC(F)(F)F)cc1)c1ccccn1	1	0	-2	-1
COc1cccc(C(=O)c2sc(NC(C)C)nc2N)c1	55*	2	94*	-93*
CCCCc1cc(=O)oc2cc(O)cc(O)c12	-5	2	72*	-58*
Cc1ccc(C(=O)O/N=C(\N)c2ccccn2)c(Cl)c1	34	29*	34	-31
CSc1nc2ncc3c(n2n1)CC1c2ccccc2CCN1C3=O (centres undefined)	-2	0	72*	-27
CC1CCC2(CC1)NC(=O)N(CC(=O)Nc1sc3c(c1C(N)=O)CCC3)C2=O (centres undefined)	5	0	78*	-32
CCN1C(=O)CSC1=Nc1ccccc1Cl	1	-1	0	1
Cc1ccc(C(C)C)c(OCC#CCN2CCOCC2)c1	1	-17	1	1
O=C(Nc1ccccc1C(=O)O)c1ccccc1	-1	12	-5	4
CC(C)Cn1cnc2c(Sc3c([N+](=O)[O-])ncn3C)nc(N)nc21	0	.	.	.
CC1CCCN(CCCNC(=O)c2ccc(NC(=O)C3=CSCCO3)cc2)C1 (centres undefined)	1	8	-2	7
C#CCOCCOCCOCCNc1nc(N2CCN(C(=O)CCCCCCCCCCNC(=O)[C@H]([C@@H](C)CC)n3cc(CCCCN=C(N)N)nn3)CC2)nc(N2CCN(C(=O)CCCCCCCCCCNC(=O)[C@H]([C@@H](C)CC)n3cc(CCCCN=C(N)N)nn3)CC2)n1	.	31*	7	.
Cn1c(SCC(=O)Nc2ccc3c(c2)OCCO3)nnc1C1CC1	2	1	5	1

From PubChem
